Source: the RNAGym collection of RNA variant scans (doi:10.1126/science.aae0568)
Fewer inactive variants are shown than the library holds.

B1: tRNA (parent)
chain: GUUCCGUUGGCGUAAUGGUAACGCGUCUCCCUCCUAAGGAGAAGACUGCGGGUUCGAGUCCCGUACGGAACG

Variants of: B1
Experiment: yeast fitness relative to wild type (ratio to wild type); higher = fitter; tRNA-Arg(CCU), competitive growth, 37 C, YPD
Outline: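 Amplicons of the tRNA-Arg(CCU) gene were sequenced, 100-nucleotide paired-end, from the start population and from each end population of a pooled yeast competition. The competition, in six parallel replicates, lasted 24 hours in YPD at 37°C. Fitness relative to wild type was calculated from changes in genotype frequencies. Genotypes had to have ≥ 100 starting reads, and estimates < 0.5 were set to 0.5.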

| Variant | yeast fitness |
| --- | --- |
| A15C G25C | 0.709 |
| A15C G25A A42U A65C G67U | ≤ 0.5 |
| A15G A21U | 0.989 |
| A15C G18A U19G | ≤ 0.5 |
| A15C G17C C22G C24A C31A G67C | 0.752 |
| A15C U16C C27U C31G A69C | ≤ 0.5 |
| A15C U47G G52A G68A | ≤ 0.5 |
| A15C G23C A65G | ≤ 0.5 |
| A15G A36U C61U | ≤ 0.5 |
| A15C U28C | 0.737 |
| A15G A37C A69C | 0.863 |
| A15C U35G G56C | ≤ 0.5 |
| A15C U47G | 0.663 |
| A15G A21G C55G | ≤ 0.5 |
| A15G A37C G56C A65C | ≤ 0.5 |
| A15C G17C A45U | ≤ 0.5 |
| A15G A20C C24G G41C C46A C62G | ≤ 0.5 |
| A15C G58A C61A | ≤ 0.5 |
| A15C G58A G68A A70C | ≤ 0.5 |
| A15C U28C C34G | ≤ 0.5 |
| A15C G56A A57C | ≤ 0.5 |
| A15G A20C U54A C62U | ≤ 0.5 |
| A15C G51C | 0.504 |
| A15C G52A | 0.712 |

| Variant | yeast fitness |
| --- | --- |
| A15G A20G C27U | 0.732 |
| A15C U16C C31G A69U | ≤ 0.5 |
| A15C G48C C66U G67C | ≤ 0.5 |
| A15C U28G C30G A40C A42U | ≤ 0.5 |
| A15G A20G C27A A40G A45C C55U | ≤ 0.5 |
| A15G A21C C24G A40U C49U | ≤ 0.5 |
| A15G A37G C66U G67A | ≤ 0.5 |
| A15C U28A G39A A65G | ≤ 0.5 |
| A15C G25C G52A A57C C60G | ≤ 0.5 |
| A15G A20U G48A | 0.66 |
| A15G A43G A57U | 0.793 |
| A15C G48A C49U U64G C66U | ≤ 0.5 |
| A15C U54A C61U A70U | 0.645 |
| A15G A36G U54A | ≤ 0.5 |
| A15C G39A C60G A70G | ≤ 0.5 |
| A15C G17U C46U | 0.633 |
| A15C U28G A45G G51C | 0.554 |
| A15G A21U A45G C62G | 0.506 |
| A15C G41C C49U G68C | ≤ 0.5 |
| A15C G48C C66A | ≤ 0.5 |
| A15C U19C C46A U59A | ≤ 0.5 |
| A15C U26A A40C | 0.63 |
| A15C U28C A43U | ≤ 0.5 |
| A15C U26G U28C U32C A37G G41A C49G | ≤ 0.5 |

| Variant | yeast fitness |
| --- | --- |
| A15G A20C A21C G23A G52U | ≤ 0.5 |
| A15C G18C U26C C29A C34G | 0.616 |
| A15C U16C A65G | ≤ 0.5 |
| A15C G18C A42C | ≤ 0.5 |
| A15C U19C | 1.03 |
| A15G A20U A45U | ≤ 0.5 |
| A15C G50C U53A C66A | ≤ 0.5 |
| A15C U16C A37C A43C | ≤ 0.5 |
| A15C U19C A21G C34U U53C | ≤ 0.5 |
| A15G A20U C33A A36C A42U C55G C60A A69G | 0.594 |
| A15C G25A C61U | 0.664 |
| A15C G17U U19A C31U C34A | ≤ 0.5 |
| A15C G56A C61U | 0.614 |
| A15C G39A | 0.664 |
| A15C G39C | 0.638 |
| A15C U28C C61G | ≤ 0.5 |
| A15G A20U A45U U64C | 0.593 |
| A15G A40U G48C C60G | ≤ 0.5 |
| A15C U19A C24G G63A | ≤ 0.5 |
| A15G A43C | 0.847 |
| A15C U28A C34G A43U | 0.564 |
| A15C G68A | 0.76 |
| A15G A36G G41A G52A | ≤ 0.5 |
| A15C G18A U35C | ≤ 0.5 |

| Variant | yeast fitness |
| --- | --- |
| A15C U35C | 0.578 |
| A15C U16A C31G C34U A65U C66G | ≤ 0.5 |
| A15C G41C C46A | ≤ 0.5 |
| A15C G44A | 0.707 |
| A15C G25A U26C A69U | ≤ 0.5 |
| A15C G48C | 0.69 |
| A15C G41C A45C | ≤ 0.5 |
| A15G A20U G63A | 0.603 |
| A15C U26G U28C A37G G41A C49G | 0.59 |
| A15C U28G A45G G51C A70G | 0.584 |
| A15C U19C A37C G51A C60A | 0.557 |
| A15C U54C C66G | ≤ 0.5 |
| A15G A37U C62A | ≤ 0.5 |
| A15C U28C G48C G50U | ≤ 0.5 |
| A15C G41C A45C C62U | ≤ 0.5 |
| A15G A37U C61A | ≤ 0.5 |
| A15G A43C G67U A70U | ≤ 0.5 |
| A15C G48A A57G C61A | ≤ 0.5 |
| A15C G50C | 0.672 |
| A15G A37G G56C | ≤ 0.5 |
| A15C G18C A40U | ≤ 0.5 |
| A15G A37G A70C | 0.664 |
| A15C U28A C30U C34G A43U | ≤ 0.5 |
| A15G A42C C49A C62U A69C | ≤ 0.5 |

| Variant | yeast fitness |
| --- | --- |
| A15C G17A U35A | ≤ 0.5 |
| A15C G39A G56A | ≤ 0.5 |
| A15C U19C A37C G51A | ≤ 0.5 |
| A15C U32G | 0.504 |
| A15C U32C | 0.767 |
| A15C G52A A70U | ≤ 0.5 |
| A15C G23A C24G C46G C55G | ≤ 0.5 |
| A15C G58C | 0.575 |
| A15G A20G C27A A40G A45C | 0.503 |
| A15C G23C G41A | ≤ 0.5 |
| A15G A37C C46U C49U | ≤ 0.5 |
| A15C G44A A57C | ≤ 0.5 |
| A15C G18C A42C G51C A65C | ≤ 0.5 |
| A15C U19G C55G | ≤ 0.5 |
| A15C U26A G38A A40U G50C C60G A70G | ≤ 0.5 |
| A15C U53A | 0.578 |
| A15C G23C C31A | ≤ 0.5 |
| A15C U26A | 0.523 |
| A15G A21G C34U G44A C61A A70C | ≤ 0.5 |
| A15C U59C | 0.741 |
| A15C U19A C24G C34G C46U U54C C61A A70U | ≤ 0.5 |
| A15G A40U A45G | 0.585 |
| A15C U26C G67U A69G | ≤ 0.5 |
| A15G A20U C22U G38C | ≤ 0.5 |

| Variant | yeast fitness |
| --- | --- |
| A15C U26A G50C | ≤ 0.5 |
| A15G A42G | 0.929 |
| A15G A20G C27U C33U A37U G38C C60U C62A G63U | 0.684 |
| A15C G23C U64C A65G | ≤ 0.5 |
| A15G A42C G50A U59C A65C | ≤ 0.5 |
| A15G A36C G50C | ≤ 0.5 |
| A15C U26C G48C | ≤ 0.5 |
| A15C G18A C24G | ≤ 0.5 |
| A15G A36U C61U A65U | ≤ 0.5 |
| A15G A43C C61A | ≤ 0.5 |
| A15G A20U C29G A43G A70U | ≤ 0.5 |
| A15G A21C C49U | ≤ 0.5 |
| A15C U16A G56C A57C C60U | ≤ 0.5 |
| A15C G41C U59G A70G | ≤ 0.5 |
| A15G A20G A40U | 0.808 |
| A15C U16A A21G U26A C30U C61A | 0.692 |
| A15C G50C U64C | 0.545 |
| A15G A36U C55A A57C | 0.579 |
| A15G A36C C46A A65G | ≤ 0.5 |
| A15C U35A A36G G41A U47A | ≤ 0.5 |
| A15C U26A C31G U32A | ≤ 0.5 |
| A15G A36G A43U | 0.601 |
| A15C U19A A70C | ≤ 0.5 |
| A15C G23C | 0.555 |

| Variant | yeast fitness |
| --- | --- |
| A15C U32C C62U | 0.54 |
| A15C U47A G68U | 0.57 |
| A15G A36G A43G A57U | ≤ 0.5 |
| A15G A37U C55U | 0.556 |
| A15G A20G C49A C62U | 0.567 |
| A15C G56C | 0.685 |
| A15G A21U U26C | 0.535 |
| A15C U16C A20C U54C A57G | ≤ 0.5 |
| A15G A20G A40C C46U C49A A57U A65C C66G | ≤ 0.5 |
| A15C G17C C31A U32C G44C | ≤ 0.5 |
| A15C U32C A36C A45C C60U | ≤ 0.5 |
| A15G A21C C33G A43U | 0.57 |
| A15C G44A G67A | ≤ 0.5 |
| A15G A20C | 0.779 |
| A15G A20U | 1.06 |
| A15G A20G | 1.04 |
| A15C U28A C34G A37G A43U | ≤ 0.5 |
| A15G A36C C46A C66U | ≤ 0.5 |
| A15C U35C A37U C66U | ≤ 0.5 |
| A15C G38A | 0.581 |
| A15C U16G A21C C24A U32A A45C | ≤ 0.5 |
| A15C G52A C66U | ≤ 0.5 |
| A15C G48C G68U | 0.548 |
